What is called ED50 is the dose that gives a 50% effect, or the effect in half of the subjects. Low readings indicate greater potency, high ones weaker potency.

What all share (assay type): functional
For test [1], the species on record is Mus musculus. The test is described as follows: Loss of traction (TR) was evaluated in CF1 mice. A digest of the protocol:
(§1)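 Compounds dissolved or suspended in 0.25% aqueous methylcellulose and given ip to mice in groups of four or six per dose, at several dose levels spaced 0.3 log units apart. Scoring follows previously described procedures. ED50 values in mg/kg were calculated by the Spearman-Karber method.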

Test [2] is filed under the species Mus musculus. The test is described as follows: Evaluated for the antagonism of nicotine induced death (D) in CF1 mice. Summed up: as §1
The species named for test [3] is Mus musculus. The test is described as follows: Evaluated for the pentylene induced clonic convulsions (P) in CF1 mice. A digest of the protocol: as §1
The species named for test [4] is Mus musculus. The test is described as follows: Evaluated for antagonistic activity on nicotine-induced tonic-extensor convulsions (TE) in CF1 mice. A digest of the protocol: as §1
The species entered for test [5] is Mus musculus. Nature of the test: Loss of righting reflex (LORR) was evaluated in CF1 mice. A digest of the protocol: as §1
Test [6] is filed under the species Mus musculus. The test is described as follows: Loss of righting reflex (LORR) was evaluated in mice. Summed up: as §1
Test [7] is filed under the species Mus musculus. The test is described as follows: Loss of traction (TR) was evaluated in mice. Summed up:
as §1

Bounds are passed on as bounds.

In the case of `Cc1nnc2n1-c1ccc(Cl)cc1C1(c3ccccc3)ON1C2` (centres undefined), the ED50 in the test listed under Mus musculus [1] was 2.5 mg/kg; in the test listed under Mus musculus [2] it was 0.12 mg/kg; in the test listed under Mus musculus [3] it was 0.2 mg/kg; in the test listed under Mus musculus [4], 0.12 mg/kg; in the test listed under Mus musculus [5], above 25 mg/kg.

`Cc1nnc2n1-c1ccc(Cl)cc1C(c1ccccc1)NC2=O` (centres undefined): the ED50 in the test filed under Mus musculus [1] is above 100 mg/kg; in the test filed under Mus musculus [3] it was above 25 mg/kg; in the test listed under Mus musculus [4], above 100 mg/kg; in the test listed under Mus musculus [5], above 100 mg/kg.

For `Cc1nnc2n1-c1ccc(Cl)cc1C(c1ccccc1)=NC2N` (centres undefined), the ED50 is 18 mg/kg in the test filed under Mus musculus [1]; above 100 mg/kg in the test filed under Mus musculus [6]; 0.63 mg/kg in the test listed under Mus musculus [2]; 3.5 mg/kg in the test filed under Mus musculus [3]; 0.36 mg/kg in the test filed under Mus musculus [4].

Regarding `CCOC(=O)CC1(C(=O)OCC)N=C(c2ccccc2)c2cc(Cl)ccc2-n2c(C)nnc21` (centres undefined), the ED50 is above 200 mg/kg in the test listed under Mus musculus [1]; above 200 mg/kg in the test filed under Mus musculus [2]; above 50 mg/kg in the test listed under Mus musculus [3]; above 200 mg/kg in the test listed under Mus musculus [4]; above 200 mg/kg in the test listed under Mus musculus [5].

As for `Cc1nnc2n1-c1ccc(Cl)cc1C(c1ccccc1)=[N+]([O-])C2`, the ED50 is 10 mg/kg in the test listed under Mus musculus [1]; 0.2 mg/kg in the test listed under Mus musculus [2]; 1.8 mg/kg in the test filed under Mus musculus [3]; 0.2 mg/kg in the test filed under Mus musculus [4]; above 200 mg/kg in the test filed under Mus musculus [5].

For `CCOC(=O)C1N=C(c2ccccc2)c2cc(Cl)ccc2-n2c(C)nnc21` (centres undefined), the ED50 was above 100 mg/kg in the test filed under Mus musculus [1]; above 100 mg/kg in the test listed under Mus musculus [6]; 45 mg/kg in the test filed under Mus musculus [2]; above 100 mg/kg in the test listed under Mus musculus [3]; 50 mg/kg in the test filed under Mus musculus [4].

Regarding `CC(=O)OC1N=C(c2ccccc2)c2cc(Cl)ccc2-n2c(C)nnc21` (centres undefined), the ED50 in the test listed under Mus musculus [1] is 18 mg/kg; in the test filed under Mus musculus [2], 1 mg/kg; in the test filed under Mus musculus [3], 8.9 mg/kg; in the test filed under Mus musculus [4] it was 1 mg/kg; in the test listed under Mus musculus [5], above 200 mg/kg.

As to `Cc1nnc2n1-c1ccc(Cl)cc1C(c1ccccc1)=NC2` [ALPRAZOLAM], the ED50 in the test listed under Mus musculus [7] is 0.6 mg/kg; in the test filed under Mus musculus [2] it was 0.02 mg/kg; in the test filed under Mus musculus [3], 0.2 mg/kg; in the test listed under Mus musculus [4] it was 0.02 mg/kg; in the test listed under Mus musculus [5], above 100 mg/kg.

With `CCOC(=O)C1(C)N=C(c2ccccc2)c2cc(Cl)ccc2-n2c(C)nnc21` (centres undefined), the ED50 is 112 mg/kg in the test filed under Mus musculus [1]; 18 mg/kg in the test filed under Mus musculus [2]; 40 mg/kg in the test listed under Mus musculus [3]; 16 mg/kg in the test filed under Mus musculus [4]; above 200 mg/kg in the test filed under Mus musculus [5].

Turning to `CCOC(=O)C1(N)N=C(c2ccccc2)c2cc(Cl)ccc2-n2c(C)nnc21` (centres undefined), the ED50 was 159 mg/kg in the test listed under Mus musculus [1]; 4.5 mg/kg in the test filed under Mus musculus [2]; 32 mg/kg in the test filed under Mus musculus [3]; 3.1 mg/kg in the test filed under Mus musculus [4]; above 200 mg/kg in the test filed under Mus musculus [5].

Consider `Cc1nnc2n1-c1ccc(Cl)cc1C(c1ccccc1)=NC2O` (centres undefined) [4-HYDROXY-ALPRAZOLAM], for which the ED50 was 23 mg/kg in the test listed under Mus musculus [1]; 4 mg/kg in the test listed under Mus musculus [2]; 8.9 mg/kg in the test listed under Mus musculus [3]; 4 mg/kg in the test filed under Mus musculus [4]; above 50 mg/kg in the test listed under Mus musculus [5].

In the case of `Cc1nnc2n1-c1ccc(Cl)cc1C(c1ccccc1)=NC2CC(=O)O` (centres undefined), the median effective dose (ED50) is 13 mg/kg in the test listed under Mus musculus [1]; above 200 mg/kg in the test filed under Mus musculus [6]; 0.9 mg/kg in the test filed under Mus musculus [2]; 5 mg/kg in the test filed under Mus musculus [3]; 0.9 mg/kg in the test filed under Mus musculus [4].

Turning to `Cc1nnc2n1-c1ccc(Cl)cc1C(c1ccccc1)N=C2N` (centres undefined), the ED50 was above 200 mg/kg in the test filed under Mus musculus [1]; 40 mg/kg in the test listed under Mus musculus [2]; above 100 mg/kg in the test filed under Mus musculus [3]; 40 mg/kg in the test filed under Mus musculus [4]; above 200 mg/kg in the test filed under Mus musculus [5].

As to `Cc1nnc2n1-c1ccc(Cl)cc1C(c1ccccc1)=NC2C` (centres undefined), the ED50 in the test listed under Mus musculus [1] was 1.8 mg/kg; in the test listed under Mus musculus [6], above 200 mg/kg; in the test filed under Mus musculus [2], 0.056 mg/kg; in the test filed under Mus musculus [3], 0.1 mg/kg; in the test filed under Mus musculus [4] it was 0.056 mg/kg.
